Compounds with a hit are over-represented: about 4.5% of the library has one in this group of screens.
STAT1 activator: increases IFN-gamma driven STAT1 reporter signal; NIH 3T3 STAT1-luciferase reporter, luminescence; 100% = IFN-gamma alone, no compound; activation (% of control), % at 5.5 µM; 200,000 compounds, 2.6% hits; AID 932;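 active = activation above the screen-wide mean activation plus 3 SD, cut at about 130% in these data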;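 note: raw ratio to IFN-gamma control signal so 100% means no change and 0% no light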
AHR act: human AHR activation | AHR-responsive luciferase reporter cells, luminescence | activation, % at 5 µM | 320,000 compounds, 2.5% hits; in the data active = activation above about 47%;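 note: 0% = vehicle wells and 100% = reference agonist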
Target sequence (P35869 whole entry, looked up): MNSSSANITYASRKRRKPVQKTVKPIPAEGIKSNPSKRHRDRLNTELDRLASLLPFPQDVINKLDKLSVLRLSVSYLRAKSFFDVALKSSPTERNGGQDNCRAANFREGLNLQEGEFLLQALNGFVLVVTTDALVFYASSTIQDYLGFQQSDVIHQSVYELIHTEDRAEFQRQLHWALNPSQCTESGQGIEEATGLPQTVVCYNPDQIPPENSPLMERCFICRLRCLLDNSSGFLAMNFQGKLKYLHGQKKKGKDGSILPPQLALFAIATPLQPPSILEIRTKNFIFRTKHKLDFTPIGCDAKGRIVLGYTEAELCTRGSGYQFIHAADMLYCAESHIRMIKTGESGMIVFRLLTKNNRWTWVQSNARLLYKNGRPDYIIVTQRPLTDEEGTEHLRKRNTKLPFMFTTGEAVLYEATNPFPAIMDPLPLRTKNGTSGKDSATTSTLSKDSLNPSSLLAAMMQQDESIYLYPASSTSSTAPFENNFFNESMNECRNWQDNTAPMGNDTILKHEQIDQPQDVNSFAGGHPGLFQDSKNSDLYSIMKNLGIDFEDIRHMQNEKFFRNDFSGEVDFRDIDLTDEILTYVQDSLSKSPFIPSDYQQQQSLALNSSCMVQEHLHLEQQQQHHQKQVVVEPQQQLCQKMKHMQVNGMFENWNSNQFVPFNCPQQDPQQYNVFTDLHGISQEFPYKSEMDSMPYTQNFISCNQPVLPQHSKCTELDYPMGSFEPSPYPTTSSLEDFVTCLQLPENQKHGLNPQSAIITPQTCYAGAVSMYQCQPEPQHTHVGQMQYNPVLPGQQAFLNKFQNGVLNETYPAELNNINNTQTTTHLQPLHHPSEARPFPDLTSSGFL
NF-kB neuron act: NF-kB expression increase, human neuronal cells | 190,000 compounds, 1.6% hits | AID 1239 | fold change at 12.5 µM | NF-kB reporter expression; stronger effect = higher value; in the data active = fold change above about 3.3
Mdm2 ligase inh: inhibitors of human Mdm2 E3 ubiquitin ligase | cell-based MDM2 ubiquitination luciferase reporter, 2 h; 0 = plate control, 100 = twice control, blank-subtracted | signal enhancement, % at 5 µM | 210,000 compounds, 0.11% hits;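 active = signal enhancement of 30% or more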;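 note: luminescence tracks abundance of the self-degrading MDM2-luciferase fusion protein; higher signal means inhibition of MDM2 E3 ligase activity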
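Assay system: mammalian cells stably expressing self-ubiquitinating, self-degrading MDM2 E3–luciferase fusion. Quantity: 2000 cells in each well. Medium: DMEM culture medium. Compound dosing: single-point 5 µM. Timing: cell settling 4 h, compound treatment 2 h, both 37 °C. Technique: luciferase luminescence. Read-out basis: percent signal gain over controls, blank-subtracted. Benchmarks: plate controls and plate blanks.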
PERK inh: blocks human PERK kinase | Q9NZJ5 | inhibition, % at 5.6 µM | CHO PERK-DD fusion, SEAP luminescence translation reporter | AID 1416 | 220,000 compounds, 0.17% hits;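 active = inhibition above the mean inhibition of all tested compounds plus 3 SD, set separately per screening campaign, cut at about 2.9% in these data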;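 note: PERK kinase domain activated by AP20187 dimerizer at 100 nM; 0% = DMSO with dimerizer and 100% = rapamycin at 8.4 µM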
APP 5'UTR act: activates APP 5'UTR luciferase reporter | SH-SY5Y APP 5'UTR luciferase reporter, luminescence; zero percent = DMSO vehicle wells | activation, % at 2 µM | 190,000 compounds, 1% hits | AID 1276;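 active = activation above a set limit, based on mean plus 3 SD of controls, cut at about 140% in these data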
* marks the source's active call; other numbers are inactive results; x = not tested or not shown.

SMILES	STAT1 activator	AHR act	NF-kB neuron act	Mdm2 ligase inh	PERK inh	APP 5'UTR act
O=C(N/N=C/c1ccc(F)cc1)c1cc(-c2ccc3c(c2)OCO3)n[nH]1	x	39	x	0	0	x
CCN(c1ccccc1)S(=O)(=O)c1ccc(Oc2ccc(-n3ccnc3)cc2)nc1	97	59*	0.71	-2	-2	-2
CC(C)CC(=O)/C=C/n1c(=S)oc2ccccc21	99	1	2	58*	1	-43
Cc1cnn(-c2nc(-c3cccs3)cc(C(F)(F)F)n2)c1	104	5	0.74	-14	0	10
O=C(NN1C(=O)NC2(CCCCC2)C1=O)c1ccc(Cl)c(Cl)c1	x	-1	x	x	x	x
O=C(Nc1ccc2c(c1)oc1ccccc12)c1ccc2c(c1)OCO2	128	-5	1.3	3	1	42
CCOc1ccc(C(=O)N/N=C/c2ccc(SC)cc2)cc1	108	6	1.1	-27	0	8
CCOc1ccc(CC(=O)C2=C(N3CCOCC3)CC(C)(C)CC2=O)cc1OCC	96	-1	1.5	1	2	-11
CCCn1c(=S)[nH]c2cc(Cl)ccc21	x	1	x	x	2	x
O=C(CCS(=O)(=O)c1ccc(F)cc1)Nc1nc(-c2ccccn2)cs1	x	7	x	x	x	x
O=C(CSc1ccc2nnc(-c3ccccc3)n2n1)NCc1ccc2c(c1)OCO2	96	56*	1	-23	0	8
Cc1oc(CSCC2CCCO2)cc1C(=O)O (stereo unspecified)	148*	-3	1.1	-12	2	13
Cc1noc(C)c1C(=O)N1CCN(S(=O)(=O)c2cccc(Cl)c2Cl)CC1	x	1	x	-6	0	x
C=CCn1c(SCC(=O)NC2CCCCC2)nc2ccccc2c1=O	99	0	1.3	2	1	3
COc1ccccc1/C=C/C=N/n1c(-c2n[nH]c3c2CCC3)n[nH]c1=S	x	55*	x	-6	0	x
Cc1cccc(NC(=S)NC(C)(C)CC(C)(C)C)c1	95	13	1.1	-9	0	10
CC(C)CNC(=S)N(CCN(C)C)Cc1cc2cc3c(cc2[nH]c1=O)OCO3	x	28	x	x	x	x
Cc1cc2c(nc1C)CCCN2C[C@@H](C)O/N=C1/[C@H]2CCn3c(=O)n(-c4ccccc4)c(=O)n3[C@H]2[C@H](O)[C@@H]2O[C@H]12	100	6	3.4*	x	0	-11
COc1ccc(NC(=O)COc2cccc3c2CCN(C)C3=O)c(OC)c1	x	77*	x	x	x	x
Cc1ccc(C2(C)NC(=O)N(CC(=O)NNC(=O)c3ccccc3F)C2=O)cc1 (stereo unspecified)	x	0	x	x	x	x
NC(=O)c1cc(Br)cc2c3c([nH]c12)CCCC3	99	64*	0.78	-12	-1	18
CCN=c1scc(-c2ccc(F)cc2)n1/N=C/c1ccccn1	138*	-3	5*	-17	0	107
CC1(C)CC(NC(=O)c2ccc(-c3ccc([N+](=O)[O-])cc3)o2)CC(C)(C)N1	x	3	x	x	x	x
Cc1ccc(C)c(S(=O)(=O)NC(C)C(=O)Nc2ccc(-c3nc4ccccc4s3)cc2)c1 (stereo unspecified)	131*	33	1.1	-8	-1	55
Cc1ccc(N(CC(=O)N2CCN(C3CCCCC3)CC2)S(=O)(=O)c2cccnc2)cc1	100	1	0.97	x	-1	9
SMILES	STAT1 activator	AHR act	NF-kB neuron act	Mdm2 ligase inh	PERK inh	APP 5'UTR act
Cc1cc(-c2ccc(Br)s2)nc(-n2cccc2)n1	95	x	1.3	-24	1	12
Oc1c(C=Nc2ccccc2Cl)[nH]c2ccccc12	x	57*	x	-10	-1	x
CCN(CC)C(=O)c1cc2c(=O)n3cccc(C)c3nc2s1	x	47*	x	x	x	x
Cc1c(C(=O)Nc2cnccn2)oc2ccccc12	121	93*	4.7*	-2	0	28
Cc1ccsc1C1NC(=O)c2c(sc3c2CCCC3)N1 (stereo unspecified)	133*	114*	1.8	-4	-1	83
CC(=O)Nc1nc2c(F)cccc2s1	95	46	x	x	0	3
CC[C@H]1c2[nH]c3ccccc3c2C[C@@H]2C(=O)N(c3ccc(F)cc3)C(=O)N21	x	-1	x	x	x	x
CCn1c2ccccc2c2c3ncc4cccn4c3ccc21	x	66*	x	-2	1	x
O=C(Nc1ccc2c(c1)OCCO2)c1ccc2ccccc2n1	137*	52*	9.2*	-32	1	220*
Cc1cccc(-c2nc3sc(C)cc3c(=O)o2)c1	103	1	1.5	-1	1	2
COc1ccccc1NC(=O)c1ccc(NC(=O)CN2CCCCC2)cc1	x	1	x	x	x	x
CCC1CCCCN1C(=O)COC(=O)c1ccc(Br)o1 (stereo unspecified)	x	-1	x	x	x	x
CCCCn1c(-c2ccccc2)cnc1SCC(=O)NCCc1ccc(OC)c(OC)c1	134*	2	1.1	5	-1	x
C/C(=N\O)c1ccc(N2C(=O)C3CC=C(Cl)CC3C2=O)cc1 (stereo unspecified)	139*	-3	2.1	x	-1	144*
COc1ccc(Cc2nnc(NC(=O)c3ccc(OC)c(OC)c3)s2)cc1	x	33	x	x	x	x
O=C(CCc1ccc(S(=O)(=O)N2CCOCC2)cc1)Nc1c(F)cccc1F	x	-1	x	x	x	x
Cn1cc(C(=O)N/N=C/c2cccs2)c2ccccc21	110	109*	1.4	-8	0	27
COc1ccccc1OCC(=O)NNC(=O)c1ccc2c(=O)n3c(nc2c1)CCC3	x	19	x	x	x	x
O=C(N/N=C/c1ccccc1F)c1ccc(COc2ccccc2Cl)o1	105	22	1	-6	1	4
CC(=O)n1cc([C@@H]2C=C(C(=O)NCc3ccccc3)O[C@H](OCc3ccc(CO)cc3)C2)c2ccccc21	x	66*	x	17	x	x
O=C(Nc1nc2ccccc2[nH]1)c1ccccc1OC(F)F	x	51*	x	x	x	x
COc1ccccc1C1CC(c2cccs2)=NN1C(=O)CCC(=O)O (stereo unspecified)	x	6	x	x	x	x
CCSc1n[nH]c2nc3c(c(=O)n12)C1(CCCC1)Cc1ccccc1-3	108	51*	0.92	-7	0	-9
COc1ccc2c(c1)c(=O)oc1cc(O)ccc12	111	-1	1.2	-4	3.4*	1
CCC(CC)C(=O)Nc1cc(C)c2c(=O)oc3ccccc3c2n1	x	50*	0.61	-9	x	0
SMILES	STAT1 activator	AHR act	NF-kB neuron act	Mdm2 ligase inh	PERK inh	APP 5'UTR act
COc1ccc(-c2noc(CNC(=O)CCN3C(=O)[C@H]4CC=CC[C@H]4C3=O)n2)cc1	x	3	x	x	x	x
Cc1cc(C)cc(NC(=S)/C(=C(\[O-])c2ccc(Cl)cc2Cl)[n+]2ccccc2)c1	99	7	1	-5	0	1
CC1CCC/C(=C\Nc2ccc3c(c2)OCO3)C1=O (stereo unspecified)	133*	5	1	-28	2	0
C=CC[C@@H](CC(=O)N[C@H](CO)Cc1ccccc1)C(=O)N[C@H](COC(=O)[C@@H](CC=C)CC(=O)OC(C)(C)C)Cc1ccccc1	x	-1	x	x	x	x
CC(C)CC(=O)NC(=S)Nc1nc(-c2ccccc2)cs1	106	67*	1	-7	1	-1
COCc1c(C(=O)N2CCc3ccccc32)oc2ccccc12	x	15	x	x	x	x

Bioassay records deposited in PubChem by several laboratories.
